The source made the active and inactive calls. No cut-off for these calls is given here. Where a SMILES comes first, the peptide text is derived from it. [ ]: non-standard residue; d: D form. The star is where a group is joined. Hyp = O=C(O)[C@@H]1C[C@@H](O)CN1; Decanoyl = CCCCCCCCCC(=O)*; X1 = CC(C)C[C@@H](CN)N*; Aib = CC(C)(N)C(=O)O
Key:
[1] = test system: Bacillus cereus; test: Antimicrobial activity against Bacillus cereus at 100 ug/disk by disk diffusion assay; format: functional; details: read-out: IZ
Summary of the method: (§1)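 Bacterial targets grown 24 h in nutrient broth. 0.6 mL of culture was spread on 9 cm nutrient agar plates and dried 1 h. Test samples in 10 µL MeOH were applied to 4 mm filter paper disks, air-dried 1 h and placed on the plates. Read-out was the inhibition zone diameter in mm.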

[2] = test system: Bacillus subtilis; test: Antimicrobial activity against Bacillus subtilis at 100 ug/disk by disk diffusion assay; format: functional; details: read-out: IZ; summary of the method: as §1
[3] = test system: Escherichia coli; test: Antimicrobial activity against Escherichia coli at 100 ug/disk by disk diffusion assay; format: functional; details: read-out: IZ; summary of the method: as §1
[4] = test system: Bacillus cereus; test: Antimicrobial activity against Bacillus cereus by disk diffusion assay; format: functional, organism-based; summary of the method: as §1
[5] = test system: Bacillus subtilis; test: Antimicrobial activity against Bacillus subtilis by disk diffusion assay; format: functional, organism-based; summary of the method: as §1
[6] = test system: Escherichia coli; test: Antimicrobial activity against Escherichia coli by disk diffusion assay; format: functional, organism-based; summary of the method: as §1
[7] = test system: Botrytis cinerea; test: Antimicrobial activity against Botrytis cinerea by disk diffusion assay; format: functional
Summary of the method: (§2)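 Filamentous fungal targets were tested on potato dextrose agar plates spread with 0.6 mL spore suspension (1 × 10^6 spores/mL) and dried 1 h. Samples in 10 µL MeOH were loaded on 4 mm paper disks, air-dried 1 h and laid on the plates. Activity was scored as inhibition zone size in mm.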

[8] = test system: Colletotrichum fragariae; test: Antimicrobial activity against Colletotrichum fragariae by disk diffusion assay; format: functional; summary of the method: as §2
[9] = test system: Colletotrichum gloeosporioides; test: Antimicrobial activity against Colletotrichum gloeosporioides by disk diffusion assay; format: functional; summary of the method: as §2
[10] = test system: Fusarium oxysporum; test: Antimicrobial activity against Fusarium oxysporum by disk diffusion assay; format: functional; summary of the method: as §2
[11] = test system: Bacillus cereus; test: Antimicrobial activity against Bacillus cereus at 30 ug/disk by disk diffusion assay; format: functional; details: read-out: IZ; summary of the method: as §1
[12] = test system: Bacillus subtilis; test: Antimicrobial activity against Bacillus subtilis at 30 ug/disk by disk diffusion assay; format: functional; details: read-out: IZ; summary of the method: as §1

Q: With `CCCCCCCCCC(=O)N1C[C@H](O)C[C@H]1C(=O)N1C[C@H](O)C[C@H]1C(=O)N[C@H](C(=O)NC(C)(C)C(=O)N[C@@H](CCC(N)=O)C(=O)NC(C)(C)C(=O)N[C@@H](CC(C)C)C(=O)N[C@H](CN)CC(C)C)C(C)C` [CICADAPEPTIN I] (Decanoyl-[Hyp][Hyp]V[Aib]Q[Aib]L-X1) as the compound, how does the zone of inhibition at 100 µg/disc [1] read?
A: 13 mm

Q: And the zone of inhibition at 100 µg/disc [2]?
A: 13 mm

Q: What about the zone of inhibition at 100 µg/disc [3] of the same compound?
A: 16 mm

Q: How did the zone of inhibition at 100 µg/disc [1] turn out when `CCCCCCCCCC(=O)N1C[C@H](O)C[C@H]1C(=O)N1C[C@H](O)C[C@H]1C(=O)N[C@H](C(=O)NC(C)(C)C(=O)N[C@@H](CCC(N)=O)C(=O)NC(C)(C)C(=O)N[C@H](C(=O)N[C@H](CN)CC(C)C)[C@@H](C)CC)C(C)C` [CICADAPEPTIN II] (Decanoyl-[Hyp][Hyp]V[Aib]Q[Aib]I-X1) was run?
A: 12 mm

Q: And the zone of inhibition at 100 µg/disc [2]?
A: 11 mm

Q: What about the zone of inhibition at 100 µg/disc [3] of the same compound?
A: 16 mm

Q: How did the Activity [4] turn out when `CCCCCCC(=O)CCCCCC/C=C/C[C@@H](O)[C@H](O)[C@@](N)(CO)C(=O)O` [MYRIOCIN] was run?
A: inactive

Q: What about the Activity [5] of the same compound?
A: inactive

Q: What about the Activity [6] of the same compound?
A: inactive

Q: What about the “inhibition zone (IZ)” value [7] of the same compound?
A: 28 mm

Q: What about the “inhibition zone (IZ)” value [8] of the same compound?
A: 14 mm

Q: And the “inhibition zone (IZ)” value [9]?
A: 8 mm

Q: And the “inhibition zone (IZ)” value [10]?
A: 17 mm

Q: What does the source list for `CN(C)[C@@H]1C(O)=C(C(N)=O)C(=O)[C@@]2(O)C(O)=C3C(=O)c4c(O)cccc4[C@@](C)(O)[C@H]3C[C@@H]12` [TETRACYCLINE]?
A: zone of inhibition at 30 µg/disc [11]: 29 mm; zone of inhibition at 30 µg/disc [12]: 18 mm
